Test results from ChEMBL document CHEMBL3244032, “Synthesis and antiviral acticity of some phosphates of the broad-spectrum antiviral nucleoside, 1-beta-D-ribofuranosyl-1,2,4-triazole-3-carboxamide (ribavirin)” (J Med Chem, 1978).
Calls of active or inactive are those of the source. The calls are words filed in the database; no cut-off is given here.

Key:
KB [1] = assay: Antiviral activity against Adenovirus type 3 infected in human KB cells assessed as inhibition of virus-induced cytopathic effect at 1 to 1000 ug/ml after 72 hrs; type: functional, cell-based; settings: Human adenovirus 3
Summary of the method: (§1)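 KB cell monolayers (24 h old) infected with 320 cell culture 50% infectious doses/mL of virus; compound added 15 min after infection at 1000 to 1 μg/mL. Plates incubated 72 h at 37 °C and scored for inhibition of viral CPE. Activity was expressed as a virus rating that accounts for cytotoxicity and CPE in treated versus untreated cells. VR 0.5 or above was taken as definite activity.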

Human alphaherpesvirus 1 = assay: Antiviral activity against HSV1 infected in human KB cells assessed as inhibition of virus-induced cytopathic effect at 1 to 1000 ug/ml after 72 hrs; type: functional, organism-based; summary of the method: as §1
Human respirovirus 3 = assay: Antiviral activity against Parainfluenza virus type 3 infected in human KB cells assessed as inhibition of virus-induced cytopathic effect at 1 to 1000 ug/ml after 72 hrs; type: functional, organism-based; summary of the method: as §1
Vaccinia virus = assay: Antiviral activity against Vaccinia virus infected in human KB cells assessed as inhibition of virus-induced cytopathic effect at 1 to 1000 ug/ml after 72 hrs; type: functional, organism-based; settings: Orthopoxvirus vaccinia
KB [2] = assay: Antiviral activity against Rhinovirus type 13 infected in human KB cells assessed as inhibition of virus-induced cytopathic effect at 1 to 1000 ug/ml after 72 hrs; type: functional, cell-based; settings: Human rhinovirus A13; summary of the method: as §1
Mus musculus [3] = assay: Toxicity in Swiss mouse infected with Influenza A2 virus Japan 305 assessed as survival at 75 mg/kg/day, po bid administered for 9 days started at 4 hrs prior to infection; type: organism-based; set-up: route oral; settings: in vivo
Murine hepatitis virus [4] = assay: Antiviral activity against Murine hepatitis virus Friend-Braunsteiner infected in Swiss mouse assessed as mean survival time at 75 mg/kg/day, ip bid administered for 8 days (reference value: 5.2 days); type: functional; settings: route intraperitoneal
Summary of the method: (§2)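 Swiss mice, 16-18 g, inoculated ip with a 95% lethal dose of virus. Dosed ip twice daily for 8 days, beginning 2 h before inoculation, at 18.8, 37.5 or 75 mg/kg/day; controls got saline. Survivors counted on day 21; survival compared by χ² analysis. Mean survival time is from deaths on or before day 21, compared by t test.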

Mus musculus [5] = assay: Toxicity in Swiss mouse infected with Murine hepatitis virus Friend-Braunsteiner assessed as survival at 37.5 mg/kg/day, ip bid administered for 8 days started at 2 hrs prior to infection; type: organism-based; set-up: route intraperitoneal; settings: in vivo
Murine hepatitis virus [6] = assay: Antiviral activity against Murine hepatitis virus Friend-Braunsteiner infected in Swiss mouse assessed as survival at 18.8 to 75 mg/kg/day, ip bid administered for 8 days relative to control; type: functional, organism-based
Summary of the method: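 Swiss mice of 16-18 g were inoculated ip with a 95% lethal dose of virus. Treatment was given ip twice daily for 8 days, starting 2 h before inoculation, at 75, 37.5 or 18.8 mg/kg/day; placebo controls received saline. Survivors were counted on day 21 postinfection and compared by χ² analysis. Mean survival time covered animals dying by day 21 and was compared by t test. Uninfected toxicity controls were included.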

Influenza A virus [7] = assay: Antiviral activity against Influenza A2 virus Japan 305 infected in Swiss mouse assessed as mean survival time at 75 mg/kg/day, po bid administered for 9 days (reference value: 9 days); type: functional
Influenza B virus [8] = assay: Antiviral activity against Influenza B virus Lee infected in Swiss mouse assessed as survival at 75 mg/kg/day, ip bid administered for 9 days relative to control; type: functional, organism-based
Summary of the method: (§3)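 Swiss mice, 14-16 g, given virus intranasally at a dose lethal to 95%. Dosed intraperitoneally twice daily for 9 days, starting 4 h before infection; controls got saline. Survivors counted on day 21 postinfection; survival compared by χ² analysis. Mean survival time is from animals dying on or before day 21 and was compared by t test.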

Influenza A virus [9] = assay: Antiviral activity against Influenza A2 virus Japan 305 infected in Swiss mouse assessed as survival at 75 mg/kg/day, po bid administered for 9 days relative to control; type: functional, organism-based
Mus musculus [10] = assay: Toxicity in Swiss mouse infected with Murine hepatitis virus Friend-Braunsteiner assessed as survival at 18.8 mg/kg/day, ip bid administered for 8 days started at 2 hrs prior to infection; type: organism-based; set-up: route intraperitoneal; settings: in vivo
Mus musculus [11] = assay: Toxicity in Swiss mouse infected with Murine hepatitis virus Friend-Braunsteiner assessed as survival at 75 mg/kg/day, ip bid administered for 8 days started at 2 hrs prior to infection; type: organism-based; set-up: route intraperitoneal; settings: in vivo
Murine hepatitis virus [12] = assay: Antiviral activity against Murine hepatitis virus Friend-Braunsteiner infected in Swiss mouse assessed as mean survival time at 18.8 mg/kg/day, ip bid administered for 8 days (reference value: 5.2 days); type: functional; settings: route intraperitoneal; summary of the method: as §2
Mus musculus [13] = assay: Toxicity in Swiss mouse infected with Influenza B virus Lee assessed as survival at 75 mg/kg/day, ip bid administered for 9 days started at 4 hrs prior to infection; type: organism-based; set-up: route intraperitoneal; settings: in vivo
Murine hepatitis virus [14] = assay: Antiviral activity against Murine hepatitis virus Friend-Braunsteiner infected in ip dosed Swiss mouse assessed as most effective dose administered bid for 8 days; type: functional; summary of the method: as §2
Influenza B virus [15] = assay: Antiviral activity against Influenza B virus Lee infected in Swiss mouse assessed as mean survival time at 75 mg/kg/day, ip bid administered for 9 days (reference value: 11.2 days); type: functional; settings: route intraperitoneal; summary of the method: as §3
Murine hepatitis virus [16] = assay: Antiviral activity against Murine hepatitis virus Friend-Braunsteiner infected in Swiss mouse assessed as mean survival time at 37.5 mg/kg/day, ip bid administered for 8 days (reference value: 5.2 days); type: functional; settings: route intraperitoneal; summary of the method: as §2
[17] = Toxicity in Swiss mouse; type: organism-based; settings: in vivo

SMILES | Activity (KB [1]) | Activity (Human alphaherpesvirus 1) | Activity (Human respirovirus 3) | Activity (Vaccinia virus) | Activity (KB [2]) | Activity (Mus musculus [3]) | MSD (Murine hepatitis virus [4]) [days] | Activity (Mus musculus [5]) | Activity (Murine hepatitis virus [6]) | MSD (Influenza A virus [7]) [days] | Activity (Influenza B virus [8]) | Activity (Influenza A virus [9]) | Activity (Mus musculus [10]) | Activity (Mus musculus [11]) | MSD (Murine hepatitis virus [12]) [days] | Activity (Mus musculus [13]) | Activity (Murine hepatitis virus [14]) [mg/kg/day] | MSD (Influenza B virus [15]) [days] | MSD (Murine hepatitis virus [16]) [days] | MTD [17] [mg/kg/day]
NC(=O)c1ncn([C@@H]2O[C@H](COP(=O)(O)OP(=O)(O)OP(=O)(O)O)[C@@H](O)[C@H]2O)n1 | inactive | Active | Active | Active | Active |  |  |  |  |  |  |  |  |  |  |  |  |  |  | 
NC(=O)c1ncn([C@@H]2O[C@H](CO)[C@@H](O)[C@H]2O)n1 | Active | Active | Active | Active | Active |  |  |  |  |  |  |  |  |  |  |  |  |  |  | 
NC(=O)c1ncn([C@@H]2O[C@H](COP(=O)([O-])[O-])[C@@H](O)[C@H]2O)n1.[Li+].[Li+] | inactive | Active | Active | Active | Active | Non-toxic | 6.1 | Non-toxic | Active | 7.6 | Active | Active | Non-toxic | Non-toxic | 5.3 | Non-toxic | 37.5 | 13.3 | 6 | 150
NC(=O)c1ncn([C@@H]2O[C@H](COP(=O)(O)OP(=O)(O)O)[C@@H](O)[C@H]2O)n1 | inactive | Active | Active | Active | Active |  |  |  |  |  |  |  |  |  |  |  |  |  |  | 
NC(=O)c1ncn([C@@H]2O[C@H](CO)[C@H]3OP(=O)(O)O[C@H]32)n1 | inactive | Active | Active | Active | Active |  |  |  |  |  |  |  |  |  |  |  |  |  |  | 
NC(=O)c1ncn([C@@H]2O[C@@H]3COP(=O)(O)O[C@H]3[C@H]2O)n1 | inactive | Active | Active | Active | Active |  |  |  |  |  |  |  |  |  |  |  |  |  |  | 
